Source: PubChem BioAssay (Sanford-Burnham Center for Chemical Genomics)
SENP1 FRET inh: blocks the human SENP1 SUMO protease catalytic domain; Q9P0U3; recombinant SENP1 catalytic domain, CyPet-SUMO1-YPet FRET cleavage; inhibition, % at 10 µM; 0.21% of 360,000 active; AID 624204;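 active means inhibition at least 30% at 10 µM, raw YFP signal under a set limit, fluorescence ratio 0.5 to 1.5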
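Material: hSENP1 catalytic domain, recombinant; medium: Tris pH 8 with BME, BSA, NP40 and catalase; compound: single concentration of 10 µM compound, 0.5% DMSO final; technique: FRET read of cyan and yellow fluorescence; timing: 50 min enzyme reaction, room temperature, light-protected; reagent: SFCypet-SUMO1-SFYpet substrate at 25 nM; control set: no-enzyme low, enzyme-DMSO high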
SENP8 block-1: SENP8 (human) protease inhibition | Q96LD8 | recombinant SENP8, Nedd8 substrate fluorescence | inhibition, % at 20 µM | 0.64% of 360,000 active | AID 602440; in the data active means inhibition mostly above about 40%, no sharp cut-off; inactive means mostly below about 27%
Apaf1 inhib: human Apaf-1 inhibition. 0.71% of 330,000 active. O14727. reconstituted apoptosome caspase-3 activity, DEVD-Rh110 fluorescence. inhibition, % at 20 µM; active means inhibition of at least 40% at 20 µM
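System: reconstituted apoptosome with Apaf-1, cytochrome c, caspase-9, procaspase-3, dATP; Signal: Rh110 fluorescence intensity; Schedule: 30 min compound preincubation, 50 min activation, room temperature; Reagent: cytochrome c trigger plus (Z-DEVD)2-Rh110 caspase-3 substrate.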
SENP6 inh: SENP6 protease inhibition. Q9GZR1. Recombinant SENP6 catalytic domain, aminoluciferin luminescence. inhibition, % at 10 µM. 1.8% of 330,000 active;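 active means inhibition above about 50% at the single tested dose, limit read from the data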
SENP8 block-2: inhibitors of human SENP8 protease. inhibition, % at 10 µM. AID 2540. purified SENP8, Z-RLRGG-aminoluciferin cleavage, luminescence. 1.2% of 330,000 active; in the data active means inhibition above about 50%
SENP7 inh: blocks the human protease SENP7 | recombinant SENP7, Z-RLRGG-aminoluciferin luminescence, 40 min | Q9BQF6 | 1.5% of 330,000 active | inhibition, % at 5 µM;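 active means inhibition above about 50% at the single test dose, limit read from the data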
SENP8 conf: human SENP8 inhibition, confirmed; 40% of 6,200 active; Recombinant SENP8, Z-RLRGG-aminoluciferin luminescence, 60 min; shares compounds with SENP7 inh; inhibition, % at 12.5 µM;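 active means mean inhibition across replicates above about 50%, limit read from the data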
SENP6 confirm: human SENP6 inhibition, confirmed | shares compounds with SENP7 inh | recombinant SENP6, Z-RLRGG-aminoluciferin luminescence | inhibition, % at 12.5 µM | 58% of 6,200 active
SENP7 conf: confirmation of human SENP7 protease inhibitors; 69% of 6,200 active; shares compounds with SENP7 inh; AID 488917; recombinant SENP7, Z-RLRGG-aminoluciferin luminescence, 40 min; inhibition, % at 12.5 µM
Casp3 select: inhibits human caspase-3 in SENP selectivity test; shares compounds with SENP7 inh; inhibition, % at 12.5 µM; 60% of 6,200 active; purified caspase-3, Z-DEVD-aminoluciferin luminescence, 60 min;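 active means mean inhibition above about 50%, limit read from the data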
Luc interf: counter-screen for SENP inhibitors: luminescence interference | Pre-incubated SENP8/Z-RLRGG-aminoluciferin, luciferase luminescence interference | 39% of 6,200 active | inhibition, % at 12.5 µM | AID 488919 | shares compounds with SENP7 inh;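 active means mean inhibition above about 50% when retested at one dose, limit read from the data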
Large screens that a line does not name were inactive (follow-up assays come after a bar, where shown). This is a sample that favours compounds with a hit; in the whole collection about 2.9% have one here.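 How the source made its calls, unless noted: active means mean inhibition above about 50% in the one-dose retest (limit read from the data); inactive means the rest.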

CCOc1ccc(N/C(N)=N/c2nc(CSc3nnc(C)s3)cc(=O)[nH]2)cc1	SENP6 inh 54.7 | SENP8 conf inactive | SENP6 confirm inactive | SENP7 conf inactive | Casp3 select inactive | Luc interf inactive
O=C(CSc1nnc(-c2ccccc2)o1)N1CCCCC1	none
COc1ccc(-c2ccc(SC)nn2)cc1	SENP6 inh 95, SENP8 block-2 94, SENP7 inh 100 | SENP8 conf 98 | SENP6 confirm 99 | SENP7 conf 102 | Casp3 select 98 | Luc interf 80
CCC(=O)N(C(=O)CC)N1CCN(c2ccncc2S(=O)(=O)N2CCCCC2)CC1	none
COc1ccc(C(=O)O/N=C(/C)c2cccs2)cc1	SENP6 inh 98, SENP8 block-2 97, SENP7 inh 99 | SENP8 conf inactive | SENP6 confirm 101 | SENP7 conf 104 | Casp3 select 99 | Luc interf 99
COc1cccc(-c2nc(-c3cccs3)no2)c1	SENP6 inh 90.0, SENP8 block-2 82.9, SENP7 inh 91.8 | SENP8 conf inactive | SENP6 confirm 87.2 | SENP7 conf 97.5 | Casp3 select 69.9 | Luc interf 62.4
Cn1nc(C(C)(C)C)cc1N1C(=O)CCC1(C)C(=O)NC1CCCC1 (stereo unspecified)	none (no result: Apaf1 inhib, SENP6 inh, SENP8 block-2, SENP7 inh)
COc1ccccc1CNC(=O)C1(C)CCN1C(=O)Cc1ccc(-c2ccccc2)cc1 (stereo unspecified)	none (no result: Apaf1 inhib, SENP6 inh, SENP8 block-2, SENP7 inh)
O=C(N/N=C/c1ccc2ncccc2c1)c1ccco1	SENP6 inh 66, SENP7 inh 66 | SENP8 conf 53 | SENP6 confirm 53 | SENP7 conf 84 | Casp3 select 87 | Luc interf 64
Cc1ccnc(NC(=O)CCC(=O)c2cccs2)c1	SENP6 inh 86.7, SENP8 block-2 75.0, SENP7 inh 56.1 | SENP8 conf 92.2 | SENP6 confirm 90.7 | SENP7 conf 98.7 | Casp3 select 95.1 | Luc interf 90.7
N/C(=N\OC(=O)C1CCCCC1)c1ccccn1	SENP6 inh 67, SENP7 inh 68 | SENP8 conf 61 | SENP6 confirm 60 | SENP7 conf 87 | Casp3 select 89 | Luc interf 67
Cc1ccc(C(=O)Nc2ccc3ncccc3c2)cc1	SENP6 inh 82.1, SENP8 block-2 80.3, SENP7 inh 89.9 | SENP8 conf 83.4 | SENP6 confirm 83.6 | SENP7 conf 97.1 | Casp3 select 87.2 | Luc interf 87.7
c1ccc(-c2cc(-c3nc(-c4ccccn4)no3)c3ccccc3n2)cc1	none
COc1ccc2cc1Oc1ccc(cc1)C[C@H]1c3cc(c(OC)cc3CCN1C)Oc1c(OC)c(OC)cc3c1[C@H](C2)N(C)CC3	none
COc1ccccc1NC(=S)N1CCCc2ccccc21	none
COc1ccc(-c2nnc(SCC(=O)c3cccs3)o2)cc1	SENP7 inh 56.0 | SENP8 conf inactive | SENP6 confirm inactive | SENP7 conf 83.0 | Casp3 select 54.9 | Luc interf inactive
OC[C@@H]1CN(Cc2ccc(Cl)cc2)C[C@H](n2cnc3c(N4CCN(c5ccccc5)CC4)ncnc32)O1	none (no result: Apaf1 inhib, SENP6 inh, SENP8 block-2, SENP7 inh)
CC(=O)c1ccc(Nc2ccc([N+](=O)[O-])c3nonc23)cc1	none
Cc1cccc(/C(N)=N/OC(=O)c2ccc(F)cc2)c1	SENP6 inh 98.2, SENP8 block-2 96.0, SENP7 inh 98.8 | SENP8 conf 97.6 | SENP6 confirm 98.1 | SENP7 conf 101.6 | Casp3 select 97.9 | Luc interf 88.7
COc1cc(NC(=O)Nc2nc(C(N)C(C)C)cs2)cc(OC)c1OC (stereo unspecified)	none (no result: Apaf1 inhib, SENP6 inh, SENP8 block-2, SENP7 inh)
Cc1occc1C(=O)Nc1cccc(/C=C/C(=O)O)c1	none
